Consider 36 compounds from PubChem BioAssay AID624018 (Broad Institute, 2012).

Test [1] can be described thus: P. aeruginosa growth delay under iron chelation, dose response, absorbance 405 nm, dry powder (AID 624018). Conditions: P. aeruginosa growth with EDDHA, absorbance 405 nm, 24-30 h. The method in brief: (§1)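 Assay system – P. aeruginosa ATCC 15692 cells · Medium – succinate M9, pH 7.0, 2 µM EDDHA · Dosing – compound dilution series in 3-fold steps · Schedule – 24-30 h exposure at 37 °C · Measured by – 405 nm absorbance for pyoverdine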

For test [2], the system named is P. aeruginosa growth with EDDHA, absorbance 405 nm, 24-30 h. The test is described as above. In a few lines: as §1

Activity calls are given as the source filed them.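 How the source made its calls: active means fitted curve reaches a 35% signal drop at a concentration no higher than twice the top valid dose, in duplicate at both wavelengths; inactive means the rest, including activity in the opposite direction.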

As to `N#CC(c1cccc(C(F)(F)F)n1)c1ccccc1OC(F)(F)F` (stereo unspecified), the activity change, negative = inhibition in test [1] (at 50 µM (top of the series)) is -7.42% (inactive).

With `N#CC(c1ccc(F)cc1)c1ccc(C(F)(F)F)c(Cl)n1` (stereo unspecified), in test [1] (at 50 µM (top of the series)), the activity change, negative = inhibition was -5.95% (inactive).

Turning to `N#CC(c1ccc(C(F)(F)F)cc1)c1ccc(C(F)(F)F)c(Cl)n1` (stereo unspecified), the activity change, negative = inhibition in test [1] (at 50 µM (top of the series)) was -6.74% (inactive).

For `N#CC(c1ccc(Cl)cc1)c1cccc(C(F)(F)F)n1` (stereo unspecified), in test [2], the AC35 was 19.5 µM.

With `N#Cc1cccc(C(C#N)c2ccc(Cl)cc2)n1` (stereo unspecified), the activity change, negative = inhibition in test [1] (at 50 µM (top of the series)) was -11.9% (inactive).

For `CCCC(C#N)c1ccc(Cl)cc1` (stereo unspecified), in test [1] (at 50 µM (top of the series)), the activity change, negative = inhibition is -12.6% (inactive).

For the compound `N#Cc1ccc(C(C#N)c2ccc(Cl)cc2Cl)nc1` (stereo unspecified), the activity change, negative = inhibition in test [1] (at 50 µM (top of the series)) was 1.04% (inactive).

As for `N#CC(c1cccc(C(F)(F)F)n1)c1ccc(Cl)cc1F` (stereo unspecified), the AC35 in test [2] is 22.7 µM.

On to `Cc1cccc(C(C#N)c2ccc(Cl)cc2)n1` (stereo unspecified), for which the activity change, negative = inhibition in test [1] (at 50 µM (top of the series)) is -2.34% (inactive).

In the case of `N#CC(c1ccc(Cl)cc1)c1ccc(C(F)(F)F)cn1` (stereo unspecified), the activity change, negative = inhibition in test [1] (at 50 µM (top of the series)) was 4.01% (inactive).

Regarding `N#Cc1ccc(C(C#N)c2ccc(Cl)cc2)nc1` (stereo unspecified), in test [1] (at 50 µM (top of the series)), the activity change, negative = inhibition is -10.4% (inactive).

Turning to `N#CC(c1ccc(F)cc1)c1cccc(C(F)(F)F)n1` (stereo unspecified), in test [2], the AC35 is 37.6 µM.

In the case of `CC(C#N)(c1ccc(Cl)cc1)c1ccc(C(F)(F)F)cn1` (stereo unspecified), the activity change, negative = inhibition in test [1] (at 50 µM (top of the series)) was -3.75% (inactive).

`N#CC(c1ccc(Cl)cc1Cl)c1ncccc1Cl` (stereo unspecified): in test [1] (at 50 µM (top of the series)), the activity change, negative = inhibition was 2.07% (inactive).

In the case of `Cc1ccc(C(C#N)c2ccc(Cl)cc2)nc1` (stereo unspecified), the activity change, negative = inhibition in test [1] (at 50 µM (top of the series)) was -8.79% (inactive).

As for `CCCCC(C#N)c1ccc(C(F)(F)F)cc1` (stereo unspecified), in test [1] (at 50 µM (top of the series)), the activity change, negative = inhibition was -6.7% (inactive).

For the compound `Cc1ccc(C(C#N)c2ccc(Cl)cc2)nc1C#N` (stereo unspecified), in test [1] (at 50 µM (top of the series)), the activity change, negative = inhibition is -4.08% (inactive).

Take `CCCCC(C#N)c1ccc(Cl)cc1Cl` (stereo unspecified): in test [1] (at 50 µM (top of the series)), the activity change, negative = inhibition is -10.8% (inactive).

As for `CCCCC(C#N)c1ccc(Cl)cc1` (stereo unspecified), the activity change, negative = inhibition in test [1] (at 50 µM (top of the series)) is -4.2% (inactive).

For the compound `CCCCC(C#N)c1ccc(F)cc1` (stereo unspecified), the activity change, negative = inhibition in test [1] (at 50 µM (top of the series)) is -10.3% (inactive).

For `N#CC(c1ccc(C(F)(F)F)cc1)c1cccc(Cl)n1` (stereo unspecified), in test [1] (at 50 µM (top of the series)), the activity change, negative = inhibition is -8.88% (inactive).

With `N#CC(c1cccc(Cl)n1)c1ccc(Cl)cc1Cl` (stereo unspecified), in test [1] (at 50 µM (top of the series)), the activity change, negative = inhibition is -22.8% (inactive).

For the compound `Cc1ccc(C(C#N)c2ccc(F)cc2)nc1C#N` (stereo unspecified), the activity change, negative = inhibition in test [1] (at 50 µM (top of the series)) was -6.49% (inactive).

In the case of `CCCCC(C#N)c1ccc(Cl)cc1F` (stereo unspecified), in test [1] (at 50 µM (top of the series)), the activity change, negative = inhibition is -1.21% (inactive).

`CCCCC(C#N)c1ccccc1OC(F)(F)F` (stereo unspecified): in test [1] (at 50 µM (top of the series)), the activity change, negative = inhibition is -4.38% (inactive).

As to `Cc1ccc(C(C#N)c2ccccc2OC(F)(F)F)nc1C#N` (stereo unspecified), the activity change, negative = inhibition in test [1] (at 16 µM (top of the series)) is -20.9% (inactive).

Turning to `N#CC(c1ccc(Cl)cc1)c1ccc(C(F)(F)F)c(Cl)n1` (stereo unspecified), the activity change, negative = inhibition in test [1] (at 50 µM (top of the series)) was 11.9% (inactive).

For `N#CC(CC1CC1)c1ccc(Cl)cc1` (stereo unspecified), the activity change, negative = inhibition in test [1] (at 50 µM (top of the series)) was -14.4% (inactive).

Turning to `N#CC(c1cccc(Cl)n1)c1ccccc1OC(F)(F)F` (stereo unspecified), the activity change, negative = inhibition in test [1] (at 50 µM (top of the series)) was -14.6% (inactive).

As to `N#Cc1cccc(C(C#N)c2ccccc2OC(F)(F)F)n1` (stereo unspecified), the activity change, negative = inhibition in test [1] (at 50 µM (top of the series)) is -10.3% (inactive).

Consider `N#Cc1cccc(C(C#N)c2ccc(Cl)cc2F)n1` (stereo unspecified), for which the activity change, negative = inhibition in test [1] (at 50 µM (top of the series)) was -14.6% (inactive).

Take `N#Cc1cccc(C(C#N)c2ccc(Cl)cc2Cl)n1` (stereo unspecified): the activity change, negative = inhibition in test [1] (at 50 µM (top of the series)) was -3.73% (inactive).

With `N#CC(c1ccc(C(F)(F)F)c(Cl)n1)c1ccccc1OC(F)(F)F` (stereo unspecified), the activity change, negative = inhibition in test [1] (at 50 µM (top of the series)) is -8.72% (inactive).

Consider `N#CC(c1ccc(C(F)(F)F)cc1)c1cccc(C(F)(F)F)n1` (stereo unspecified), for which the activity change, negative = inhibition in test [1] (at 50 µM (top of the series)) is -4.57% (inactive).

Take `N#CC(c1ccc(Cl)cc1)c1ncccc1Cl` (stereo unspecified): in test [2], the AC35 is 12.6 µM.

In the case of `N#CC(c1ccc(C(F)(F)F)c(Cl)n1)c1ccc(Cl)cc1Cl` (stereo unspecified), the activity change, negative = inhibition in test [1] (at 50 µM (top of the series)) is 4.93% (inactive).
